The record followed here is ChEMBL document CHEMBL1131208, “Substituted 2-iminopiperidines as inhibitors of human nitric oxide synthase isoforms” (J Med Chem, 1998).

The target of one experiment is T1, Nitric oxide synthase 3 (Homo sapiens, UniProt P29474).
T1 sequence (P29474 whole entry): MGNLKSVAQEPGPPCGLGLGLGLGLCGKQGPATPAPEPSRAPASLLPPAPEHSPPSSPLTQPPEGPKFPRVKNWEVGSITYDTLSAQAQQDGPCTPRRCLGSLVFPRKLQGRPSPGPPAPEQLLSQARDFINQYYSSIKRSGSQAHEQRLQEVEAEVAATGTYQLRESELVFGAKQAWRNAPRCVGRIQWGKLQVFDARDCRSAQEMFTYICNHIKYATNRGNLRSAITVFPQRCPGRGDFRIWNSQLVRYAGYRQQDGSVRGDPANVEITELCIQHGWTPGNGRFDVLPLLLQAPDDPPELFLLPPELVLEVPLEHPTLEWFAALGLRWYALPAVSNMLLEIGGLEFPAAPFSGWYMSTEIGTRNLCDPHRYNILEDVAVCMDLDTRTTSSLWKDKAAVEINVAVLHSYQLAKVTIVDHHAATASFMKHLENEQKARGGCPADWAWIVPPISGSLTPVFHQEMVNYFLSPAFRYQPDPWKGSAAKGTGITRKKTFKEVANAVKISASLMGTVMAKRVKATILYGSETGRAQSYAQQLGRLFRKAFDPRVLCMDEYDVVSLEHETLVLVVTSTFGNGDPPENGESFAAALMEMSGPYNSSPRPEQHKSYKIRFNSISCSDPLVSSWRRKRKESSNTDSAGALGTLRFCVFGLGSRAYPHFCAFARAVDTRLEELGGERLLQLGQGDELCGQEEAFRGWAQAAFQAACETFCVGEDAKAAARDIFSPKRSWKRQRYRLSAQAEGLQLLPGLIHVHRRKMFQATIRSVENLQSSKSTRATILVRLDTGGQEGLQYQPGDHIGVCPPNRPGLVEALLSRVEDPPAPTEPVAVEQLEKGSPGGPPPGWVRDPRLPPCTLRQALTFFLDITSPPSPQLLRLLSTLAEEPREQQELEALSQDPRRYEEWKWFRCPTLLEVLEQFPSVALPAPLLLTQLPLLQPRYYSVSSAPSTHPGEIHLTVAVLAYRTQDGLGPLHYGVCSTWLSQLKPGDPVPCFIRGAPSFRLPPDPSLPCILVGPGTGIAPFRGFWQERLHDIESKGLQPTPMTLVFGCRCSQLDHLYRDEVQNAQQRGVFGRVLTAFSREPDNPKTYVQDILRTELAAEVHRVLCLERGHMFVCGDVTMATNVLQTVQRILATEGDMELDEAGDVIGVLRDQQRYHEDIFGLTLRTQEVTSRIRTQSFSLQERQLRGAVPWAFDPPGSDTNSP
In words: inhibition of human endothelial constitutive Endothelial nitric oxide synthase (heNOS).

In experiment [1] the target is Nitric oxide synthase, inducible (Homo sapiens, UniProt P35228). The experiment is described as follows: Inhibition of human Inducible nitric oxide synthase.
For the next experiment, the target named is Nitric oxide synthase 1 (Homo sapiens, UniProt P29475). The experiment is described as follows: Inhibition of human Neuronal nitric oxide synthase.
The target in experiment [2] is Nitric oxide synthase (inducible and endothelial) (Homo sapiens) (UniProt P35228+P29474). In words: Selectivity is the ratio between the IC50 values of heNOS and hiNOS. Type of experiment: protein assay. The essentials: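 Recombinant human iNOS/eNOS expressed in Sf9 cells (baculovirus), partially purified by DEAE-Sepharose. Eight inhibitor concentrations were tested with 30 μM final L-arginine containing [3H]arginine, in Tris pH 7.6 with BSA, DTT, CaCl2, FAD, tetrahydrobiopterin and NADPH, 15 min at 37 °C. eNOS also had 40 nM calmodulin. [3H]citrulline was separated on cation-exchange resin and counted. Assays were run at least in duplicate; IC50 was derived.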

In the next experiment the test system is Rattus norvegicus. The experiment is described as follows: Compound at an oral dose of 10 mg/Kg was tested in vivo for the inhibition of plasma nitrite levels in LPS-treated rats. Type of experiment: functional. The essentials:
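Male Lewis rats dosed orally 1 h before intraperitoneal LPS (10–12.5 mg/kg) to induce iNOS. Plasma nitrite/nitrate measured 5 h after LPS by fluorometric assay. Percent inhibition is relative to LPS-only versus saline controls; n = 6 animals/dose.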

Where only a bound is given, the exact number is not on record here.

Nitric oxide synthase 1, sequence (P29475 whole entry): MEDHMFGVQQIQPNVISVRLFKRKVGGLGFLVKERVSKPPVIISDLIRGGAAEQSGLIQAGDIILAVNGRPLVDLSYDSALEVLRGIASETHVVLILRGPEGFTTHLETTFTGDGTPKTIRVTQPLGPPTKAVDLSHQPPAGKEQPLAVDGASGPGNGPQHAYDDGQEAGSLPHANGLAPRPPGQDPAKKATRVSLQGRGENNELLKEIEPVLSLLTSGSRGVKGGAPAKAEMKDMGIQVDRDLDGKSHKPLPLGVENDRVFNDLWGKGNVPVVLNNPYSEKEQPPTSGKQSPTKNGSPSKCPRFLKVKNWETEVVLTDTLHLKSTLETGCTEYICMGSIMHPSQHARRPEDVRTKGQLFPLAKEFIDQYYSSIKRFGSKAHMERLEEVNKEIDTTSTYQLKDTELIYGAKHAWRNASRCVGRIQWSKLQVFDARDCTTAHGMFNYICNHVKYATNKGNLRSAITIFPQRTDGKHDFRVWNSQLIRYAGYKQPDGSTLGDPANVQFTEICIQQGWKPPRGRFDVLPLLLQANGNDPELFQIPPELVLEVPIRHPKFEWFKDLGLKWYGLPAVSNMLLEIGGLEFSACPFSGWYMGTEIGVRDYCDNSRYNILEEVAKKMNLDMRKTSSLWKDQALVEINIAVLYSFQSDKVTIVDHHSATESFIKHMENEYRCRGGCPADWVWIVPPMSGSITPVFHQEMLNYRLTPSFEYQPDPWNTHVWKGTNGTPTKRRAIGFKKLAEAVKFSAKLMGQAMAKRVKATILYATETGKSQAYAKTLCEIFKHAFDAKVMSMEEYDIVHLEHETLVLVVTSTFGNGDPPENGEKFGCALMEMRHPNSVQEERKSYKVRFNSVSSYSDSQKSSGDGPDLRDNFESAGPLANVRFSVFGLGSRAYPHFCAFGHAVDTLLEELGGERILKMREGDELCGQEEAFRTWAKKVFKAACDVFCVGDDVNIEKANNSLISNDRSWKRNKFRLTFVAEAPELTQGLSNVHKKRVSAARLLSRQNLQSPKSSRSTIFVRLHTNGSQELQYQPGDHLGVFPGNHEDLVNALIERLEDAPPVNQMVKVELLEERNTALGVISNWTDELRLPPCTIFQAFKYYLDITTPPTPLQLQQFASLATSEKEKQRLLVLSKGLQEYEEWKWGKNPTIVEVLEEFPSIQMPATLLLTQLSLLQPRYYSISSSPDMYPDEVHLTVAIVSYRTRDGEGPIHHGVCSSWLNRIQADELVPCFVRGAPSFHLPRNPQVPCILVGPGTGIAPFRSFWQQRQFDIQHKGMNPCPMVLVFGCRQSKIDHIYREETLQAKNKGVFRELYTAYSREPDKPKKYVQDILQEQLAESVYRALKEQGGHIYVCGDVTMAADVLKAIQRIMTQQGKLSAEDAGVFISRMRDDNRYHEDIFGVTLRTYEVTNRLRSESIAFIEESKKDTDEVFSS
Nitric oxide synthase, inducible, sequence (P35228 whole entry): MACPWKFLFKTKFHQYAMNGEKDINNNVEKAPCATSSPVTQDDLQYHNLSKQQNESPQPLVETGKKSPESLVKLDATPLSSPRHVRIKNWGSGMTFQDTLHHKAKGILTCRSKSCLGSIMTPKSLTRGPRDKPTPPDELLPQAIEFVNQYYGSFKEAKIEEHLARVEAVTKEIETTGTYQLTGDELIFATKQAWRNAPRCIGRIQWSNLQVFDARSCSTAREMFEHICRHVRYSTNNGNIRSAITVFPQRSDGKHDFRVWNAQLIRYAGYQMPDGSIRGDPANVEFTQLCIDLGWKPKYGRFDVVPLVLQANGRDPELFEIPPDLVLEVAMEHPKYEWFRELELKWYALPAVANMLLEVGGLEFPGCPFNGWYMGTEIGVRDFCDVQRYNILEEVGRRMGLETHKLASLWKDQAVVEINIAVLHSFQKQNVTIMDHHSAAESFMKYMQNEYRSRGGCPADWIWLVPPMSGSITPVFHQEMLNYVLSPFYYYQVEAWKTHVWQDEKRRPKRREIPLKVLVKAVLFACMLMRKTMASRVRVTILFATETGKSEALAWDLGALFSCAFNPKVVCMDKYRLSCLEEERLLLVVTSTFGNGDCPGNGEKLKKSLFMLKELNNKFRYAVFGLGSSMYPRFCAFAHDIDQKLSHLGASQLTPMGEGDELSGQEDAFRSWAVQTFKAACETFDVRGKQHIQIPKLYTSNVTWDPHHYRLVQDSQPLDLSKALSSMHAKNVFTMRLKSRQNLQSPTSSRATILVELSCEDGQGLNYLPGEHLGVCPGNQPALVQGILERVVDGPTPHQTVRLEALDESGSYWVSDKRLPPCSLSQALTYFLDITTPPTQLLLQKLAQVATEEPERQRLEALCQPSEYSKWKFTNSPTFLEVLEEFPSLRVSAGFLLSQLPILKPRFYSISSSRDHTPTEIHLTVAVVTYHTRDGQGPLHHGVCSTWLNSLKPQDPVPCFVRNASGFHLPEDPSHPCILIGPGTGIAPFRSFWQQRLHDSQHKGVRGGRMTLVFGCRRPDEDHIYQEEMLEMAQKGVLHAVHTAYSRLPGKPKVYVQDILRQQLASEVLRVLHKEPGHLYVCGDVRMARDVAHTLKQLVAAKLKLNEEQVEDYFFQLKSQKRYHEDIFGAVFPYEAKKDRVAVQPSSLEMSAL
Nitric oxide synthase (inducible and endothelial) (Homo sapiens), sequence (P35228 whole entry, looked up, one chain of several): as the sequence (P35228 whole entry) above

For orientation: IC50 means the concentration that gives 50% inhibition. A higher IC50 goes with lower potency. Consider `CC1(C)CCN=C(N)C1`, for which the figures for the IC50 (against Nitric oxide synthase 3; in experiment [1]; against Nitric oxide synthase 1) were 5.3 µM, 3.4 µM and 5.9 µM, respectively. For the same molecule, the Selectivity in experiment [2] was determined as 1.6.
Take `CC1CCCC(N)=N1` (stereo not given): the results for the IC50 (at Nitric oxide synthase 3; in experiment [1]; against Nitric oxide synthase 1) were 0.6 µM, 0.5 µM and 0.4 µM, respectively. For the same molecule, the Selectivity in experiment [2] worked out at 1.
As usually defined, the inhibition in vivo is the drop in the measured response relative to a control, in per cent. High values mean strong suppression, low ones little suppression. In the case of `NC1=NCCC(C(F)(F)F)C1` (stereo not given), the figures for the IC50 (on Nitric oxide synthase 3; in experiment [1]; on Nitric oxide synthase 1) were 47 µM, 3.2 µM and 3.3 µM, respectively. Moreover, at 10 mg/kg the inhibition in vivo with Rattus norvegicus was 24%. Besides, the Selectivity in experiment [2] is 15.
`CCCC1CCCC(N)=N1` (stereo not given): the half-inhibitory concentration (IC50) is 2.2 µM on Nitric oxide synthase 3, 0.2 µM in experiment [1] and 0.5 µM at Nitric oxide synthase 1. In experiment [2], the Selectivity turned out to be 11.
In the case of `CCCC1CCN=C(N)C1` (stereo not given), the IC50 (on Nitric oxide synthase 3; in experiment [1]; against Nitric oxide synthase 1) was more than 100 µM throughout.
With `CCC1CCN=C(N)C1` (stereo not given), the Selectivity in experiment [2] turned out to be 5.
Consider `NC1=NC(C(F)(F)F)CCC1` (stereo not given), for which the IC50 stood at 2 µM at Nitric oxide synthase 3, 0.5 µM in experiment [1] and 0.5 µM against Nitric oxide synthase 1. Moreover, in experiment [2], the Selectivity is 4.
As for `CN1CCCCC1=N`, the 50% inhibitory concentration (IC50) (against Nitric oxide synthase 3; in experiment [1]; at Nitric oxide synthase 1) was more than 100 µM in each case.
The molecule `NC1=NC(Cc2ccccc2)CCC1` (stereo not given) came in with a half-inhibitory concentration (IC50) against Nitric oxide synthase 1 of 0.9 µM.
Regarding `NC1=NC(CC2CCCCC2)CCC1` (stereo not given), in experiment [2], the Selectivity is 64.
Regarding `NC1=Nc2ccccc2CC1`, the IC50 against Nitric oxide synthase 3 came to 218 µM; in experiment [1] it was 99 µM; against Nitric oxide synthase 1 it was 28 µM. In addition, the Selectivity in experiment [2] was determined as 2.
`N=C1CCCCN1` showed a 50% inhibitory concentration (IC50) in experiment [1] of 1.1 µM. In the experiment with Rattus norvegicus, this molecule showed an inhibition in vivo at 10 mg/kg of 62%.
Consider `NC1=NC(C2CCCCC2)CCC1` (stereo not given), for which the half-inhibitory concentration (IC50) on Nitric oxide synthase 3 was found to be 142 µM; in experiment [1], 8.7 µM; on Nitric oxide synthase 1, 5.3 µM. The molecule also showed an inhibition in vivo at 10 mg/kg in the experiment with Rattus norvegicus of 18%. For the same molecule, the Selectivity in experiment [2] is 16.
For `CC1CCC(N)=NC1` (stereo not given), the half-maximal inhibitory concentration (IC50) on Nitric oxide synthase 3 was 58 µM; in experiment [1] it was 5.1 µM.
As for `CC1CC(N)=NC(C)C1` (stereo not given), the 50% inhibitory concentration (IC50) against Nitric oxide synthase 3 came to 0.3 µM; in experiment [1], 0.08 µM; on Nitric oxide synthase 1, 0.06 µM. The same molecule had an inhibition in vivo at 10 mg/kg in the experiment with Rattus norvegicus of 98%. Also, the Selectivity in experiment [2] was determined as 4.
`CC1CCN=C(N)C1` (stereo not given) registered an IC50 in experiment [1] of 0.1 µM. In the experiment with Rattus norvegicus, this molecule returned an inhibition in vivo at 10 mg/kg of 87%.
Regarding `CC1CCCN=C1N` (stereo not given), the figures for the IC50 (against Nitric oxide synthase 3; in experiment [1]; against Nitric oxide synthase 1) were 3 µM, 6 µM and 0.7 µM, respectively. Moreover, the Selectivity in experiment [2] came to 0.5.
With `CNC1=NCCCC1`, the concentration for half-maximal inhibition (IC50) (at Nitric oxide synthase 3; in experiment [1]; at Nitric oxide synthase 1) was more than 100 µM in each case.
Take `CCC1CCNC(=N)C1` (stereo not given): the 50% inhibitory concentration (IC50) against Nitric oxide synthase 3 is 13 µM; in experiment [1], 2.6 µM; against Nitric oxide synthase 1, 1.6 µM.
